Active and inactive are the calls of the source. The rule behind the calls is not given here.
Legend:
[1] = tested on: IGROV-1; assay: Cell cycle arrest in IGROV1 cells assessed as accumulation at G1/S phase by FAC scan flow cytometry; format: functional, cell-based; conditions: Homo sapiens
How it was run: (§1)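 Cells treated at the IC₈₀ concentration. Cell cycle distribution of propidium iodide-stained cells measured by FACScan flow cytometry at 24, 48 and 72 h of treatment. One experiment representative of three.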

[2] = tested on: NB-4; assay: Antiproliferative activity against human NB4 cells after 72 hrs; format: functional, cell-based; conditions: NB-4, 72 h
How it was run: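 Leukemia cells were exposed to drug for 24 h, and growth inhibition was assessed at 72 h by cell counting. IC₅₀ is the concentration giving a 50% drop in cell number versus untreated control.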

[3] = tested on: IGROV-1; assay: Antiproliferative activity against human IGROV1 cells after 72 hrs; format: functional, cell-based; conditions: IGROV-1, 72 h
How it was run: (§2)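 Ovarian carcinoma cells in log-phase growth were seeded in duplicate. Drug was added 24 h after seeding and exposure lasted 72 h. Cells were harvested and counted with a cell counter. IC₅₀ is the concentration giving a 50% drop in cell number versus untreated control.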

[4] = tested on: IGROV-1; assay: Induction of DNA damage in IGROV1 cells assessed as RPA2 protein phosphorylation after 6 hrs; format: functional, cell-based; conditions: Homo sapiens
[5] = tested on: IGROV-1; assay: Cell cycle arrest in IGROV1 cells assessed as accumulation at subG1 phase by FAC scan flow cytometry; format: functional, cell-based; conditions: Homo sapiens, TDE = time-dependent effect; how it was run: as §1
[6] = Antiproliferative activity against human cisplatin-resistant IGROV1/Pt1 cells with p53 mutation after 72 hrs; format: functional, cell-based, IGROV-1; how it was run: as §2
[7] = tested on: IGROV-1; assay: Induction of DNA damage in IGROV1 cells assessed as H2AX histone phosphorylation after 6 hrs; format: functional, cell-based; conditions: Homo sapiens
[8] = tested on: IGROV-1; assay: Induction of DNA damage in IGROV1 cells assessed as p53 protein phosphorylation after 6 hrs; format: functional, cell-based; conditions: Homo sapiens
[9] = tested on: IGROV-1; assay: Induction of apoptosis in IGROV1 cells after 72 hrs by TUNEL assay; format: functional, Homo sapiens; parameters: concentration or dose not given beside the values
How it was run: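 Cells exposed to drug for 72 h, fixed in 4% paraformaldehyde for 60 min at room temperature, then washed and resuspended in ice-cold PBS. Apoptosis detected by TUNEL and analyzed by flow cytometry.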

[10] = biological target: T1, MAP kinase p38 (Homo sapiens) (UniProt O15264+Q15759+Q16539+P53778); assay: Activation of p38 kinase in IGROV1/Pt1 cells with p53 mutation assessed as phosphorylation after 18 hrs; format: cell-based; conditions: IGROV-1
How it was run: (§3)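 Cells treated for 18 h at each compound's IC₈₀ concentration. Lysates analyzed by Western blot with phospho-specific antibodies to detect activated JNK and p38.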

[11] = biological target: c-Jun N-terminal kinase, JNK (Homo sapiens) (UniProt P45983+P53779+P45984); assay: Activation of JNK in IGROV1 cells assessed as phosphorylation after 18 hrs; format: cell-based; conditions: IGROV-1; how it was run: as §3
[12] = biological target: T1, MAP kinase p38 (Homo sapiens); assay: Activation of p38 kinase in IGROV1 cells assessed as phosphorylation after 18 hrs; format: cell-based; conditions: IGROV-1; how it was run: as §3
[13] = Homo sapiens, IGROV-1/Pt1, 72 h

With `COc1ccc(-c2ccc(/C=C/C(=O)O)cc2)cc1C12CC3CC(CC(C3)C1)C2` the Activity [1] was “Active”, the IC50 [2] was 1100 nM and the IC50 [3] was 1190 nM. The Activity [4] was “Active”, the Activity [5] was “tde” and the IC50 [6, 13] was 1430 nM. For the same compound, the Activity [7] was “Active”, the Activity [8] was “Active” and the Activity [9] was 47%.

`COc1ccc(-c2ccc(/C=C(/Br)C(=O)O)cc2)cc1C12CC3CC(CC(C3)C1)C2` showed an IC50 [2] of 41000 nM, an IC50 [3] of 30600 nM and an IC50 [6, 13] greater than 10000 nM.

In the case of `Cl.NCc1cc(-c2ccc(/C=C/C(=O)O)cc2)cc(C23CC4CC(CC(C4)C2)C3)c1O`, the Activity [1] is reported as “Active”, the IC50 [2] is reported as 180 nM and the IC50 [3] is reported as 450 nM. For the same compound, the Activity [4] was “Active”, the Activity [5] was “tde” and the IC50 [6, 13] was 390 nM. For the same compound, the Activity [8] was “Active” and the Activity [9] was 55%.

`COc1cc(-c2ccc(/C=C/C(=O)O)cc2)cc(C23CC4CC(CC(C4)C2)C3)c1O` showed an IC50 [2] of 270 nM and an IC50 [3] of 520 nM.

In the case of `O=C(O)/C=C/c1ccc(-c2cc3c(c(C45CC6CC(CC(C6)C4)C5)c2)OCCO3)cc1`, the Activity [1] is reported as “Active”, the IC50 [2] is reported as 110 nM and the IC50 [3] is reported as 230 nM. The Activity [4] was “Active”, the Activity [5] was “tde” and the IC50 [6, 13] was 480 nM. The Activity [8] was “Active” and the Activity [9] was 30%.

`O=Cc1cc(-c2ccc(/C=C/C(=O)O)cc2)cc(C23CC4CC(CC(C4)C2)C3)c1O` gave an IC50 [2] of 1610 nM, an IC50 [3] of 1640 nM and an IC50 [6, 13] of 2720 nM.

Compound `COc1ccc(-c2ccc(C#CC(=O)O)cc2)cc1C12CC3CC(CC(C3)C1)C2` has an IC50 [3] of 1700 nM and an IC50 [6, 13] of 4800 nM.

`O=C(O)/C=C/c1ccc(-c2cccc(C34CC5CC(CC(C5)C3)C4)c2)cc1` showed an IC50 [3] of 18800 nM and an IC50 [6, 13] of 21900 nM.

With `O=C(O)C#Cc1ccc(-c2cc3c(c(C45CC6CC(CC(C6)C4)C5)c2)OCO3)cc1` the IC50 [2] was 2000 nM, the IC50 [3] was 3600 nM and the IC50 [6, 13] was 4800 nM.

`COc1ccc(-c2ccc(/C=C(\Br)C(=O)O)cc2)cc1C12CC3CC(CC(C3)C1)C2` gave an IC50 [2] of 17900 nM, an IC50 [3] greater than 20000 nM and an IC50 [6, 13] greater than 20000 nM.

In the case of `O=C(O)/C=C/c1ccc(-c2ccc(O)c(C34CC5CC(CC(C5)C3)C4)c2)cc1` [ADAROTENE], the Activity [10] is reported as “Active”, the Activity [4] is reported as “Active” and the IC50 [6, 13] is reported as 400 nM. For the same compound, the Activity [8] was “Active” and the Activity [9] was 51%.

Compound `CC(=O)NCc1cc(-c2ccc(/C=C/C(=O)O)cc2)cc(C23CC4CC(CC(C4)C2)C3)c1O` has an IC50 [2] of 990 nM, an IC50 [3] of 1240 nM and an IC50 [6, 13] of 2890 nM.

Compound `O=C(O)/C(Br)=C\c1ccc(-c2cc3c(c(C45CC6CC(CC(C6)C4)C5)c2)OCO3)cc1` has an IC50 [2] of 72300 nM, an IC50 [3] of 36600 nM and an IC50 [6, 13] of 34100 nM.

With `COc1c(O)cc(-c2ccc(/C=C/C(=O)O)cc2)cc1C12CC3CC(CC(C3)C1)C2` the Activity [1] was “Active”, the IC50 [2] was 550 nM and the IC50 [3] was 570 nM. For the same compound, the Activity [4] was “Active”, the Activity [5] was “tde” and the IC50 [6, 13] was 970 nM. The Activity [8] was “Active” and the Activity [9] was 20%.

For `COc1cc(-c2ccc(/C=C/C(=O)O)cc2)cc(C23CC4CC(CC(C4)C2)C3)c1OC`, the IC50 [2] was 1890 nM, the IC50 [3] was 710 nM and the IC50 [6, 13] was 2400 nM.

For `O=C(O)/C=C/c1ccc(-c2cc3c(c(C45CC6CC(CC(C6)C4)C5)c2)OCO3)cc1`, the Activity [11] was “Active”, the Activity [1] was “Active” and the IC50 [2] was 260 nM. The IC50 [3] was 390 nM, the Activity [12] was “Active” and the Activity [4] was “Active”. For the same compound, the Activity [5] was “tde”, the IC50 [6, 13] was 460 nM and the Activity [8] was “Active”. The Activity [9] was 50%.

With `O=C(O)/C=C/c1ccc(-c2cc(CO)c(O)c(C34CC5CC(CC(C5)C3)C4)c2)cc1` the IC50 [2] was 190 nM, the IC50 [3] was 760 nM and the Activity [4] was “Active”. The IC50 [6] was 1040 nM, the Activity [8] was “Active” and the Activity [9] was 45%.
